Sampled rows, rich in hits. Any-hit rate of the full collection: about 1.5%.
zVAD death inh: L929 zVAD cell death inhibition | L929 zVAD necroptosis rescue, ATP luminescence, 24 h; with zVAD 60 µM | viability rescue, % at 10 µM | 220,000 tested, 0.38% active;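 active means activation, scaled between plate controls, above about 75%, limit read from the data; inactive means activation under that limit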;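 further: 0% = zVAD with DMSO and 100% = DMSO alone without zVAD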
TbHK1 inh: blocks Trypanosoma brucei hexokinase 1 activity. recombinant TbHK1, G6PDH-coupled NADH A340. inhibition, % at 10 µM. 220,000 tested, 0.11% active. AID 1430;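 active means inhibition of 50% or more in the single-dose primary screen; inactive means inhibition below 50%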
S1P4 agonist: agonists of human S1P4 receptor; S1P4-expressing cell line, agonist reporter assay; O95977; 220,000 tested, 0.35% active; activation, % at 4.98 µM; in the data active means activation above about 11%;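 further: 0% = DMSO vehicle and 100% = reference agonist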
Target sequence (O95977 whole entry, looked up): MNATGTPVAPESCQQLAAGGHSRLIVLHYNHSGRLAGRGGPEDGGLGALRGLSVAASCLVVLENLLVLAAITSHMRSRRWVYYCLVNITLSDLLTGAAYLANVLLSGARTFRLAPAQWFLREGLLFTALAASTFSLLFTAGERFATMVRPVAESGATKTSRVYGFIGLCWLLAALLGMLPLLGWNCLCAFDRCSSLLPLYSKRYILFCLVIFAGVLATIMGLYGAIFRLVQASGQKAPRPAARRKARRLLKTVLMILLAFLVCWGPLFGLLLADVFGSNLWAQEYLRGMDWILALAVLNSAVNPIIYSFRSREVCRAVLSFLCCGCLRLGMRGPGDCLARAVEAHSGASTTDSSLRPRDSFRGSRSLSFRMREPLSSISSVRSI
Dynein cargo inh: blocks dynein driven cargo transport along microtubules. z-score, hits read low. AID 1381. 220,000 tested, 0.47% active. 3617.4 mouse cells, GR-EGFP nuclear translocation imaging; test concentration mostly 20 µM; stimulated with dexamethasone, 1 µM; stronger effect = lower value;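 active means plate z-score of nuclear minus cytoplasmic receptor signal below a set negative limit, without overly bright fluorescence or cell loss, cut at about -3.5 in these data, passing the limit was not always enough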;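 further: z-score of nuclear minus cytoplasmic ring GR-EGFP intensity difference per well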
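Buffer or medium: Induction medium lacking tetracycline, stripped serum | Also added: Dexamethasone agonist, 1.0 µM final, for 30 min | Timing: 48 h induction, 1 h compound, 30 min dex at 37 °C | Detection: Formaldehyde fixation, Hoechst nuclear stain, 10x automated fluorescence imaging | Measure: Nuclear versus cytoplasmic GR-EGFP signal, averaged per well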
TNF necrop inh: inhibitors of TNF-alpha induced necroptosis in Jurkat FADD-/- cells; activation (protection from cell death), % at 10 µM; 220,000 tested, 0.068% active; Jurkat FADD-/- TNF necroptosis rescue, ATP luminescence, 24 h; 0 = TNF only, 100 = no-TNF cells;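 active means activation, meaning protection from cell death, of at least 50% relative to plate controls; inactive means activation below 50%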;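 further: necroptosis triggered by 40 ng/mL TNF-alpha added together with compound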
S1P4 antag: antagonists of human S1P4 receptor; O95977; S1P4-expressing cells, antagonist mode, reporter read-out; inhibition, % at 4.98 µM; 220,000 tested, 0.26% active; AID 1510; in the data active means inhibition above about 29%;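 further: 0% = wells stimulated with agonist and 100% = vehicle wells without agonist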
Dynein confirm: dynein cargo transport inhibition, confirmation; calls only at 20 µM; 1,000 tested, 69% active; 3617.4 GR-EGFP nuclear translocation imaging, dexamethasone-induced; AID 463116; shares compounds with Dynein cargo inh;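 active means inhibition of receptor movement into the nucleus at or above a set limit in both runs, with normal cell brightness and cell count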;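 further: dexamethasone at 1 µM final in well for 30 min; nuclear minus cytoplasmic GR-EGFP mean intensity difference in channel 2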
G6PDH ctr: inhibits Leuconostoc G6PDH, counter-screen for TbHK1 inhibitors | shares compounds with TbHK1 inh | AID 2516 | inhibition, % at 10 µM | 210 tested, 7% active | purified G6PDH, NADH absorbance, 1 h;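 active means at least 50% inhibition in the glucose-6-phosphate dehydrogenase coupled counterscreen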
TbHK1 rescreen: confirmation of Trypanosoma brucei hexokinase 1 inhibitors. shares compounds with TbHK1 inh. recombinant TbHK1, G6PDH-coupled NADH A340 absorbance. inhibition, % at 10 µM. 210 tested, 10% active. AID 2560;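 active means inhibition of at least 50% in both of the two screening runs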;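 further: 0% and 100% set by the maximum and minimum signal control wells on each plate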
S1P4 antag conf: human S1P4 antagonism, confirmation; shares compounds with S1P4 antag; S1P4-expressing cell line, antagonist mode, reporter read-out; inhibition, % at 4.98 µM; 520 tested, 71% active; AID 1524; in the data active means inhibition above about 30%
S1P1 antagonist: human S1P1 antagonism as S1P4 antagonist counter-screen; shares compounds with S1P4 antag; inhibition, % at 4.98 µM; cell-based S1P1 antagonist counterscreen, inhibition; 520 tested, 37% active; AID 1564; in the data active means inhibition above about 40%;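 further: receptor stimulated with S1P near its EC80; 0% = agonist stimulated wells and 100% = vehicle only wells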
Target sequence (P21453 whole entry, looked up): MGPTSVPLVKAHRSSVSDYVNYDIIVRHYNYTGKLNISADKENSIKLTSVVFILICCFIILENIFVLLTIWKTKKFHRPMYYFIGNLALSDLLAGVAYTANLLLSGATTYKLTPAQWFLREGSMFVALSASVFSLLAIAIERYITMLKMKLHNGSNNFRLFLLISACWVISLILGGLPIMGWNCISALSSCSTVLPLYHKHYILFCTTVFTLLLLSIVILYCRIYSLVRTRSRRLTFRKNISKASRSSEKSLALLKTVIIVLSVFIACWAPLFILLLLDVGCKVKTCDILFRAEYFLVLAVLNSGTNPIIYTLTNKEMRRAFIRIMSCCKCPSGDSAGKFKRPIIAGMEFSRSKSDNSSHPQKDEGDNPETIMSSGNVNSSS
Starred values were filed as active, the others as inactive; i = inactive; ? = inconclusive; · = no result given; + = active, no number.

SMILES | zVAD death inh | TbHK1 inh | S1P4 agonist | Dynein cargo inh | TNF necrop inh | S1P4 antag | Dynein confirm | S1P4 antag conf | S1P1 antagonist | others
O=c1c2ccccc2sn1-c1cc(S(=O)(=O)N2CCOCC2)ccc1N1CCCC1 | -1 | 27 | 0 | -1.1 | -3 | -6 | · | · | ·
CCOC(=O)CNC(=O)CSc1nnc(-c2ccco2)n1N | 1 | 51* | 2 | 1.3 | 1 | -4 | · | · | · | G6PDH ctr=1;TbHK1 rescreen=8
O=C(Nc1ccc(OC(F)F)cc1)Nc1cccc(C(F)(F)F)c1 | 2 | 6 | 0 | -0.68 | -4 | 10 | · | · | ·
O=C(Cn1ncc(Cl)c(Cl)c1=O)N1CCN(S(=O)(=O)c2ccc3ccccc3c2)CC1 | -1 | -6 | -5 | -4* | -13 | 41* | + | 116* | 69*
Cc1cc(C)nc(SC2=CS(=O)(=O)c3ccccc32)n1 | 0 | -6 | -2 | -1.2 | -9 | -5 | · | · | ·
CCN(CC)CCC(=O)NN | 0 | 1 | 2 | -0.55 | 0 | -15 | · | · | ·
N#CC(C#N)=C1C=CC=CN1/C(=C\c1ccco1)C(=O)c1ccccc1 | 0 | -69 | -1 | -3.8* | 7 | 66* | + | 116* | 119*
O=C(CCl)N(c1ccccc1)c1c[nH]c2ccccc12 | 36 | 6 | -2 | -2.8 | -13 | 8 | · | · | ·
Cc1cc(C)nc(S/C=C/C(=O)c2ccccc2F)n1 | -1 | -10 | -1 | -3.7* | -28 | 43* | + | 78* | -1
Cc1ccc(S(=O)(=O)NNC(=O)C(O)(c2ccccc2)c2ccccc2)cc1 | 0 | 21 | -1 | -0.33 | 0 | -8 | · | · | ·
COc1ccccc1-c1cc(C(F)(F)F)nc(S(C)(=O)=O)n1 | 0 | -19 | -2 | -4.6* | -23 | 68* | + | 86* | 6
Cc1ccc2nc(NC(=O)C3CCN(S(=O)(=O)c4cnc[nH]4)CC3)sc2c1 | · | 1 | 2 | -0.56 | 5 | 5 | · | · | ·
CCCC(=O)N1CCN(c2ccc(NC(=O)c3ccc([N+](=O)[O-])o3)cc2)CC1 | 56 | -12 | -2 | -4.1* | -6 | 78* | + | 101* | 84*
Cc1cccc(N=Nc2cnc(N)s2)c1 | 0 | -7 | -1 | -0.97 | -3 | -1 | · | · | ·
COC(=O)c1cc(=O)n(Cc2ccc(OC)cc2)c(=NCc2ccc(OC)cc2)s1 | -1 | -13 | -1 | -2.8 | -1 | 2 | · | · | ·
CCCN1C(=O)/C(=C/c2c(N3CCNC(=O)C3CC(=O)OC)nc3c(C)cccn3c2=O)SC1=S (configuration not stated) | 1 | -27 | 0 | 0.06 | -14 | -2 | · | · | ·
CC(=O)Nc1cccc(NC(=O)Nc2cccc(Cl)c2C)c1 | 1 | -5 | 0 | 0.17 | 0 | -15 | · | · | ·
S=c1[nH]nc(-c2cc(-c3ccccc3)n[nH]2)n1/N=C/C(Br)=C/c1ccccc1 | 26 | -5 | 0 | -4.3* | -14 | 35* | ? | 66* | 24
CNC(=O)c1nnsc1S(=O)(=O)c1ccc(Cl)cc1 | -1 | 3 | -3 | -4* | -19 | 61* | + | 103* | 76*
O=C(Cn1sc2ccccc2c1=O)NC12CC3CC(CC(C3)C1)C2 | -1 | 66* | 0 | -5.1* | -14 | 15 | i | · | · | G6PDH ctr=-14;TbHK1 rescreen=85*
COc1ccc(C(=O)N/C(=C/c2cccs2)c2nc3ccccc3[nH]2)cc1OC | 1 | -34 | 0 | -0.58 | -1 | -11 | · | · | ·
O=C(CSc1n[nH]c(-c2ccccc2O)n1)N1CCCc2ccccc21 | 0 | 64* | 2 | -0.67 | -6 | -7 | · | · | · | G6PDH ctr=-4;TbHK1 rescreen=-1
O=C1c2ccccc2-n2c1nc1ccccc1c2=O | 6 | -16 | 1 | 0.37 | -6 | 2 | · | · | ·
CC1=CC(=O)C=C(C)C1=NOS(=O)(=O)c1ccccc1 | 3 | 25 | 1 | -5* | -21 | 33* | + | 98* | 19
CCOC(=O)CCSc1nc(C)cc(C(F)(F)F)c1C#N | -2 | -6 | 1 | -9 | -3 | -12 | i | · | ·
SMILES | zVAD death inh | TbHK1 inh | S1P4 agonist | Dynein cargo inh | TNF necrop inh | S1P4 antag | Dynein confirm | S1P4 antag conf | S1P1 antagonist | others
CCOC(=O)COc1ccc2ccccc2c1/C=C/[N+](=O)[O-] | 0 | 0 | -1 | -4.8* | 1 | 49* | + | 120* | 155*
O=S1(=O)C=C(Sc2nc3ccccc3s2)c2ccccc21 | 1 | 0 | 1 | -4.1* | -2 | 55* | + | 113* | 59*
CCCN(CCC)S(=O)(=O)c1ccc(Cl)c([N+](=O)[O-])c1 | -1 | -4 | -2 | -3.5* | -8 | 52* | ? | 100* | 21
CCN(CC)S(=O)(=O)c1cc(NC(=O)Cn2ncc(Cl)c(Cl)c2=O)ccc1C | 1 | 16 | -1 | -4.5* | -30 | 60* | + | 72* | 46*
Cc1nc2c(=O)n(C)c(=O)n(C)c2nc1Cl | 11 | 8 | 0 | -6.2* | -14 | 49* | + | 94* | 51*
O=[N+]([O-])c1ccc(C2=NN(c3ccccc3)C(c3ccco3)C2)cc1 (configuration not stated) | -1 | -5 | 0 | -8.2 | -2 | 12 | i | · | ·
COC(=O)c1cc(OC)c(OC)cc1NC(=O)c1cc(C(C)(C)C)oc1C | 3 | -27 | -1 | -0.84 | 0 | -3 | · | · | ·
CCCC(=O)OCCNc1cc(Sc2nccn2C)c2nonc2c1[N+](=O)[O-] | 0 | 20 | 0 | -3.5 | -9 | -16 | · | · | ·
CCc1ccccc1NC(=O)CN(C)C(=O)Cn1ncc(Cl)c(Cl)c1=O | 54 | -3 | 2 | -3.7* | -15 | 38* | + | 107* | 57*
CC(=O)/C(=C\N(C)C)Sc1ccc(Cl)cc1 | 0 | -8 | -2 | 1.1 | 2 | 6 | · | · | ·
COc1ccc(-n2nc(C(=O)c3cccs3)cc(-c3nc4ccccc4[nH]3)c2=N)cc1 | 0 | -5 | 3 | -5.9 | -14 | -27 | i | · | ·

Compound activity as filed in PubChem BioAssay.
